Calls of active or inactive are those of the source. The rule behind the calls is not given here.
Experiments:
MCF7 [1] = experiment: Antiproliferative activity against human MCF7 cells assessed as reduction in cell viability after 72 hrs by MTT assay; type: functional, cell-based; conditions: for IC50: MCF7, 72 h
Outline: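 MCF-7 cells (DMEM, 10% FBS, 37 °C, 5% CO2) seeded 5 × 10³/well, left overnight, then exposed to compounds (0−50 μM) for 72 h. MTT added to 0.5 mg/mL final; formazan solubilised overnight with 10% SDS in 0.01 N HCl, absorbance at 570 nm. IC50 taken relative to vehicle (0.1% DMSO) as 100% survival. Triplicate determinations, three independent experiments; paclitaxel as positive control.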

U2OS = experiment: Antiproliferative activity against human U2OS cells assessed as reduction in cell viability after 72 hrs by MTT assay; type: functional, cell-based
Outline: (§1)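 U2-OS (ATCC) or INT-407 cells, cultured in DMEM with 10% FBS at 37 °C, 5% CO2, assayed by MTT reduction under the conditions used for MCF-7: 72 h exposure, absorbance at 570 nm, viability relative to 0.1% DMSO vehicle control; INT-407 tested up to 50 μM.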

[2] = Antiproliferative activity against human INT-407 cells assessed as reduction in cell viability up to 50 uM after 72 hrs by MTT assay; type: cell-based; conditions: intestine 407, 72 h; outline: as §1
MCF7 [3] = experiment: Inhibition of colony formation in human MCF7 cells incubated for 10 days by crystal violet staining based assay; type: functional, cell-based; conditions: dose 1-5 µM, time 10.0 day
Outline: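 Clonogenic survival: MCF-7 cells, 1 × 10³ per well, seeded overnight, then grown with 1, 2.5 or 5 μM in complete medium for 10 days. Colonies fixed with MeOH, stained with 0.5% crystal violet in 1:1 MeOH–water, counted. Surviving fraction corrected for plating efficiency, relative to vehicle; triplicates, three repeats.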

MCF7 [4] = experiment: Induction of apoptosis in human MCF7 cells assessed as increase in sub-G1 cell population at 5 uM after 48 hrs by propidium iodide/RNase A staining based flow cytometric analysis (reference value: 5.4 +/- 2.1 %); type: functional
MCF7 [5] = experiment: Induction of apoptosis in human MCF7 cells assessed as increase in sub-G1 cell population at 10 uM after 48 hrs by propidium iodide/RNase A staining based flow cytometric analysis (reference value: 5.4 +/- 2.1 %); type: functional
MCF7 [6] = experiment: Induction of cell cycle arrest in human MCF7 cells assessed as accumulation at G2 phase at 5 to 10 uM incubated for 24 hrs by propidium iodide/RNase A staining based flow cytometry; type: functional; conditions: dose 5-10 µM
Outline: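 For the cell cycle, MCF-7 cells were exposed to vehicle, 5 or 10 μM for 24 h, stained with PI/RNase in 0.1% sodium citrate containing Triton X-100, and phase distribution was quantified by flow cytometry. Three experiments, each in triplicate.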

MCF7 [7] = experiment: Induction of ROS generation in human MCF7 cells at 5 to 10 uM up to 3 hrs by DCFH-DA dye based flow cytometric analysis; type: functional, cell-based; conditions: dose 5-10 µM, time hrs <=3
MCF7 [8] = experiment: Induction of ROS generation in human MCF7 cells at 5 to 10 uM incubated for 6 hrs by DCFH-DA dye based flow cytometric analysis; type: functional, cell-based; conditions: dose 5-10 µM
Outline: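 MCF-7 cells (1 × 10⁵/well) loaded with DCFH-DA (10 μM, 30 min), washed, then exposed to 5 or 10 μM for various periods (6 h quantified); H2O2 100 μM as positive control. DCF green fluorescence (ex 480/em 530 nm) read by flow cytometry, expressed as fold of vehicle. Three repeats in triplicate.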

MCF7 [9] = experiment: Induction of mitochondrial membrane potential loss in human MCF7 cells incubated for 6 hrs by JC1 staining based flow cytometry; type: functional, cell-based; conditions: dose 5-10 µM
Outline: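 JC-1 assay: MCF-7 cells (1 × 10⁵/well) treated at 5 or 10 μM (legend gives 6 h, methods 8 h), stained with JC-1 (5 μg/mL) for 30 min, trypsinised, and analysed by flow cytometry. MMP loss scored from the drop in red fluorescence MFI as fold of vehicle; CCCP 10 μM as positive control. Five repeats in triplicate.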

MCF7 [10] = experiment: Induction of lysosomal membrane permeabilization in human MCF7 cells at 5 to 10 uM […] by AO staining based flow cytometry; type: functional, cell-based; conditions: dose 5-10 µM
MCF7 [11] = experiment: Induction of lysosomal membrane permeabilization in human MCF7 cells after 6 hrs by AO staining based flow cytometry; type: functional, cell-based; conditions: dose 5-10 µM
Outline: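 MCF-7 cells treated at 5 or 10 μM (0−10 μM) for various periods, washed with PBS, then stained with acridine orange (10 μM, 15 min, 37 °C) and analysed by flow cytometry. LMP measured from green-channel MFI at 6 h as fold of vehicle; five repeats in triplicate.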

| SMILES | Activity (MCF7 [1]) | IC50 (MCF7 [1]) [µM] | IC50 (U2OS) [µM] | Activity [2] | inhibition (MCF7 [3]) | Activity (MCF7 [4]) [%] | Activity (MCF7 [5]) [%] | Activity (MCF7 [6]) | Activity (MCF7 [7]) | Activity (MCF7 [8]) | Activity (MCF7 [9]) | Activity (MCF7 [10]) | Activity (MCF7 [11]) |
| --- | --- | --- | --- | --- | --- | --- | --- | --- | --- | --- | --- | --- | --- |
| COc1cc(CC/C=C/C(=O)CCc2ccccc2)ccc1O | Dose-Dependent Effect | 3.9 | 10.7 | Non-Toxic | Dose-Dependent Effect | 16.3 | 27.5 | Active | inactive | Active | Dose-Dependent Effect | inactive | Dose-Dependent Effect |
| COc1cc(CC[C@H](O)CC(=O)CCc2ccccc2)ccc1O | Dose-Dependent Effect | > 50 | – | – | – | – | – | – | – | – | – | – | – |
| COc1cc(CC[C@@H](O)CC(=O)CCc2ccccc2)ccc1O | Dose-Dependent Effect | > 50 | – | – | – | – | – | – | – | – | – | – | – |
